Test results taken from ChEMBL document CHEMBL1139981, “Novel heterocyclic thyromimetics. Part 2” (Bioorg Med Chem Lett, 2007).

Assays:
[1] = biological target: T1, Thyroid hormone receptor (Homo sapiens, UniProt P10827+P10828); assay: Agonist activity at THR in HepG2 cells by whole cell assay; type: functional, cell-based
T1 sequence (P10827 whole entry): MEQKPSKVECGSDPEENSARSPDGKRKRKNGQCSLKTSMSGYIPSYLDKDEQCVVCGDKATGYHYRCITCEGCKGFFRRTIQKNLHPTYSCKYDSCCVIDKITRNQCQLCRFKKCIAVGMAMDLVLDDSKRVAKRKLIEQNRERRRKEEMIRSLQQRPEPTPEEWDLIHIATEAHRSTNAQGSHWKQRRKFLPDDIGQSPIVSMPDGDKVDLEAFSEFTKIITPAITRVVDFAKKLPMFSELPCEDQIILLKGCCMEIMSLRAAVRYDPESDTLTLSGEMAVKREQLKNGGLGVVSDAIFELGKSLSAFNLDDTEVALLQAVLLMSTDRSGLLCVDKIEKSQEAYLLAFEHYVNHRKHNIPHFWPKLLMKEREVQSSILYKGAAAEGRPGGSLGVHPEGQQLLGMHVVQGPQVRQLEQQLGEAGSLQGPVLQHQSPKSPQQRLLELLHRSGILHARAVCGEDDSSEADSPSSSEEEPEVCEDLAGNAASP
T1 sequence (P10828 whole entry): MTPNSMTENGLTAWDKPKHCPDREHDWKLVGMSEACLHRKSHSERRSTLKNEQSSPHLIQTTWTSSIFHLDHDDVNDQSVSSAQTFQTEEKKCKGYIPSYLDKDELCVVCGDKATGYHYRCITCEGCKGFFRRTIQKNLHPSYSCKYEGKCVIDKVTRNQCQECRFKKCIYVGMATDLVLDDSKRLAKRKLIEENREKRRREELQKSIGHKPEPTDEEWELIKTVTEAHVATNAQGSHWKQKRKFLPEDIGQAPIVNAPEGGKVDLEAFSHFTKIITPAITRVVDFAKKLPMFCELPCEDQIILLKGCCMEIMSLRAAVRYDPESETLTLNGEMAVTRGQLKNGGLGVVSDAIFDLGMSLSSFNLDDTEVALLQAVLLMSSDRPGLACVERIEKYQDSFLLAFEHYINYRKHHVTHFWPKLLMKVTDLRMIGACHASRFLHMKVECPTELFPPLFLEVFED

[2] = system: Mus musculus; assay: Increase in heart weight in C57BL/6J mouse at 0.1 mg/kg, po after 11 days; type: functional
Summary of the method: (§1)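 C57BL/6J mice, 10-12 per group, dosed orally by gavage once daily for 11 days in solutol/ethanol/water 10:10:80. Doses were 0.1, 0.3 and 3.0 mg/kg, given as the ethyl ester. At study end, heart rate was measured by non-invasive tail cuff, then the animals were sacrificed and hearts weighed. Heart weight change is expressed versus control.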

[3] = system: Mus musculus; assay: Increase in heart weight in C57BL/6J mouse at 0.3 mg/kg, po after 11 days; type: functional; summary of the method: as §1
[4] = system: Mus musculus; assay: Increase in heart weight in C57BL/6J mouse at 3.0 mg/kg, po after 11 days; type: functional; summary of the method: as §1
[5] = system: Mus musculus; assay: Reduction in serum cholesterol in NMIR mouse at 0.1 mg/kg, po after 7 days; type: functional; parameters: scale not given: the % may be the effect or the level left
Summary of the method: (§2)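 At study end, blood was taken retro-orbitally. Serum cholesterol (and triglycerides) were measured enzymatically with commercial kits on an autoanalyzer. Reduction is expressed as percent versus the control group.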

[6] = system: Mus musculus; assay: Reduction in serum cholesterol in NMIR mouse at 0.3 mg/ kg, po after 7 days; type: functional; parameters: scale not given: the % may be the effect or the level left; summary of the method: as §2
[7] = system: Mus musculus; assay: Reduction in serum cholesterol in NMIR mouse at 1.0 mg/ kg, po after 7 days; type: functional; parameters: scale not given: the % may be the effect or the level left; summary of the method: as §2
[8] = system: Mus musculus; assay: Reduction in serum cholesterol in NMIR mouse at 3.0 mg/ kg, po after 7 days; type: functional; parameters: scale not given: the % may be the effect or the level left; summary of the method: as §2

Compound | EC50 [1] | other results
CC(C)c1cc(Oc2c(C(C)C)cc(CC3SC(=O)NC3=O)cc2C(C)C)ccc1O (centres undefined) | 70 nM | –
CC(C)c1cc(Oc2ccc3oc(C(=O)O)cc3c2)ccc1O | 1000 nM | –
COc1ccc(Oc2c(Br)cc3oc(C(=O)O)cc3c2Br)cc1C(C)C | 1000 nM | –
O=C(O)c1cc2c(Br)c(Oc3ccc(O)c(C(=O)c4ccc(F)cc4)c3)c(Br)cc2o1 | 210 nM | –
O=C(O)c1cc2c(Br)c(Oc3ccc(O)c(C(O)c4ccc(F)cc4)c3)c(Br)cc2o1 (centres undefined) | 22 nM | –
Cc1cc(CC2SC(=O)NC2=O)cc(C)c1Oc1ccc(O)c(C(C)C)c1 (centres undefined) | 0.08 nM | –
Cc1cc2oc(C(=O)O)cc2c(C)c1Oc1ccc(O)c(C(C)C)c1 | 110 nM | –
Cc1cc2c(c(C)c1Oc1ccc(O)c(C(C)C)c1)CC(CC(=O)O)O2 (centres undefined) | 5.1 nM | –
Cc1cc2c(CC(=O)O)coc2c(C)c1Oc1ccc(O)c(C(C)C)c1 | 0.3 nM | Activity [2]: 12%; Activity [3]: 17%; Activity [4]: 27%; Activity [5]: 32%; Activity [6]: 34%; Activity [7]: 39%; Activity [8]: 41%
Cc1ccc(CC2CC(=O)NC(=O)S2)c(C)c1Oc1ccc(O)c(C(C)C)c1 (centres undefined) | 0.06 nM | –
Cc1cc2c(CC(=O)O)coc2c(C)c1Oc1ccc(O)cc1 | 1000 nM | –
CC(C)c1cc(Oc2c(Br)cc3oc(C(=O)O)cc3c2Br)ccc1O | 7 nM | –
